Measured values as given in ChEMBL document CHEMBL3596093, “Synthesis and antimicrobial evaluation of 5-aryl-1,2,4-triazole-3-thione derivatives containing a rhodanine moiety” (2015).

Assays:
Pseudomonas aeruginosa [1] = test: Antibacterial activity against Pseudomonas aeruginosa 2004 after 24 hrs by two-fold serial dilution method; assay type: functional; details: Pseudomonas aeruginosa, 2004, 24 h
Summary of the method: (§1)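 Strains grown to mid-log phase in Mueller-Hinton broth, then diluted 1000-fold in the same broth to about 10^5 CFU/mL. Compounds were made up as DMSO stocks and two-fold serially diluted from a final top concentration of 64 µg/mL. Incubation was 37 °C for 24 h. Growth was read as absorbance at 630 nm on a microplate reader. MIC assays were run in triplicate.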

Pseudomonas aeruginosa [2] = test: Antibacterial activity against Pseudomonas aeruginosa 2742 after 24 hrs by two-fold serial dilution method; assay type: functional; details: Pseudomonas aeruginosa, 2742, 24 h; summary of the method: as §1
Staphylococcus aureus [3] = test: Antibacterial activity against Staphylococcus aureus RN4220 after 24 hrs by two-fold serial dilution method; assay type: functional; details: RN4220, 24 h
Summary of the method: (§2)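 Broth microdilution MIC. Bacteria grown to mid-log phase in Mueller-Hinton broth, diluted 1000-fold, about 10^5 CFU/mL. Compounds from DMSO stocks, two-fold serial dilution from a final 64 µg/mL. Incubation at 37 °C for 24 h. Growth read as absorbance at 630 nm on a microplate reader. Run in triplicate.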

Staphylococcus aureus [4] = test: Antibacterial activity against Staphylococcus aureus KCTC 503 after 24 hrs by two-fold serial dilution method; assay type: functional; details: KCTC 503, 24 h; summary of the method: as §1
Salmonella typhimurium = test: Antibacterial activity against Salmonella typhimurium 2421 after 24 hrs by two-fold serial dilution method; assay type: functional, Salmonella enterica subsp. enterica serovar Typhimurium; details: Salmonella enterica, 2421, 24 h; summary of the method: as §1
Candida albicans = test: Antifungal activity against Candida albicans 7535 after 24 hrs by two-fold serial dilution method; assay type: functional; details: Candida albicans, 7535, 24 h
Staphylococcus aureus [5] = test: Antibacterial activity against methicillin-resistant Staphylococcus aureus CCARM 3506 after 24 hrs by two-fold serial dilution method; assay type: functional; details: CCARM 3506, 24 h; summary of the method: as §2
Staphylococcus aureus [6] = test: Antibacterial activity against quinolone-resistant Staphylococcus aureus CCARM 3505 after 24 hrs by two-fold serial dilution method; assay type: functional; details: CCARM 3505, 24 h; summary of the method: as §2
Staphylococcus aureus [7] = test: Antibacterial activity against methicillin-resistant Staphylococcus aureus CCARM 3167 after 24 hrs by two-fold serial dilution method; assay type: functional; details: CCARM 3167, 24 h; summary of the method: as §2
Escherichia coli [8] = test: Antibacterial activity against Escherichia coli CCARM 1356 after 24 hrs by two-fold serial dilution method; assay type: functional; details: CCARM 1356, 24 h; summary of the method: as §1
Staphylococcus aureus [9] = test: Antibacterial activity against quinolone-resistant Staphylococcus aureus CCARM 3519 after 24 hrs by two-fold serial dilution method; assay type: functional; details: CCARM 3519, 24 h; summary of the method: as §2
Staphylococcus aureus [10] = test: Antibacterial activity against Staphylococcus aureus KCTC 209 after 24 hrs by two-fold serial dilution method; assay type: functional; details: KCTC 209, 24 h; summary of the method: as §1
Streptococcus mutans = test: Antibacterial activity against Streptococcus mutans 3065 after 24 hrs by two-fold serial dilution method; assay type: functional; details: Streptococcus mutans, 3065, 24 h; summary of the method: as §1
Escherichia coli [11] = test: Antibacterial activity against Escherichia coli KCTC 1924 after 24 hrs by two-fold serial dilution method; assay type: functional; details: KCTC 1924, 24 h; summary of the method: as §1

| Compound | MIC (Pseudomonas aeruginosa [1]) | MIC (Pseudomonas aeruginosa [2]) | MIC (Staphylococcus aureus [3]) | MIC (Staphylococcus aureus [4]) | MIC (Salmonella typhimurium) | MIC (Candida albicans) | MIC (Staphylococcus aureus [5]) | MIC (Staphylococcus aureus [6]) | MIC (Staphylococcus aureus [7]) | MIC (Escherichia coli [8]) | MIC (Staphylococcus aureus [9]) | MIC (Staphylococcus aureus [10]) | MIC (Streptococcus mutans) | MIC (Escherichia coli [11]) |
| --- | --- | --- | --- | --- | --- | --- | --- | --- | --- | --- | --- | --- | --- | --- |
| O=C(O)CN1C(=O)/C(=C/c2ccc(/C=N/n3c(-c4ccccc4)n[nH]c3=S)cc2)SC1=S | > 128 µg/mL | > 128 µg/mL | > 64 µg/mL | > 64 µg/mL | > 128 µg/mL | > 64 µg/mL | > 64 µg/mL | > 64 µg/mL | > 64 µg/mL | > 128 µg/mL | > 64 µg/mL | > 64 µg/mL | > 64 µg/mL | > 128 µg/mL |
| O=C(O)CN1C(=O)/C(=C/c2ccc(/C=N/n3c(-c4cccc(Cl)c4)n[nH]c3=S)cc2)SC1=S | > 128 µg/mL | > 128 µg/mL | > 64 µg/mL | > 64 µg/mL | > 128 µg/mL | > 64 µg/mL | > 64 µg/mL | > 64 µg/mL | > 64 µg/mL | > 128 µg/mL | > 64 µg/mL | > 64 µg/mL | > 64 µg/mL | > 128 µg/mL |
| O=C(O)CN1C(=O)/C(=C/c2ccc(/C=N/n3c(-c4ccc(Cl)cc4)n[nH]c3=S)cc2)SC1=S | > 128 µg/mL | > 128 µg/mL | > 64 µg/mL | > 64 µg/mL | > 128 µg/mL | > 64 µg/mL | > 64 µg/mL | > 64 µg/mL | > 64 µg/mL | > 128 µg/mL | > 64 µg/mL | > 64 µg/mL | > 64 µg/mL | > 128 µg/mL |
| O=C(O)CN1C(=O)/C(=C/c2ccc(/C=N/n3c(-c4ccc(Br)cc4)n[nH]c3=S)cc2)SC1=S | > 128 µg/mL | > 128 µg/mL | > 64 µg/mL | > 64 µg/mL | > 128 µg/mL | > 64 µg/mL | > 64 µg/mL | > 64 µg/mL | > 64 µg/mL | > 128 µg/mL | > 64 µg/mL | > 64 µg/mL | > 64 µg/mL | > 128 µg/mL |
| Cc1ccc(-c2n[nH]c(=S)n2/N=C/c2ccc(/C=C3\SC(=S)NC3=O)cc2)cc1 | > 128 µg/mL | > 128 µg/mL | > 64 µg/mL | > 64 µg/mL | > 128 µg/mL | > 64 µg/mL | > 64 µg/mL | > 64 µg/mL | > 64 µg/mL | > 128 µg/mL | > 64 µg/mL | > 64 µg/mL | > 64 µg/mL | > 128 µg/mL |
| O=C1NC(=S)S/C1=C\c1ccc(/C=N/n2c(-c3cccc(Cl)c3)n[nH]c2=S)cc1 | > 128 µg/mL | > 128 µg/mL | > 64 µg/mL | > 64 µg/mL | > 128 µg/mL | > 64 µg/mL | > 64 µg/mL | > 64 µg/mL | > 64 µg/mL | > 128 µg/mL | > 64 µg/mL | > 64 µg/mL | > 64 µg/mL | > 128 µg/mL |
| O=C1NC(=S)S/C1=C\c1ccc(/C=N/n2c(-c3ccc(Cl)cc3)n[nH]c2=S)cc1 | > 128 µg/mL | > 128 µg/mL | > 64 µg/mL | > 64 µg/mL | > 128 µg/mL | > 64 µg/mL | > 64 µg/mL | > 64 µg/mL | > 64 µg/mL | > 128 µg/mL | > 64 µg/mL | > 64 µg/mL | > 64 µg/mL | > 128 µg/mL |
| O=C1NC(=S)S/C1=C\c1ccc(/C=N/n2c(-c3ccc(F)cc3)n[nH]c2=S)cc1 | > 128 µg/mL | > 128 µg/mL | > 64 µg/mL | > 64 µg/mL | > 128 µg/mL | > 64 µg/mL | > 64 µg/mL | > 64 µg/mL | > 64 µg/mL | > 128 µg/mL | > 64 µg/mL | > 64 µg/mL | > 64 µg/mL | > 128 µg/mL |
